Experimental findings from ChEMBL document CHEMBL2380293, “Design, synthesis, and biological evaluation of novel histone deacetylase 1 inhibitors through click chemistry” (Bioorg Med Chem Lett, 2013) are described below.

The term GI50 denotes the concentration at which growth is held to half of that of the control. A lower GI50 goes with greater sensitivity of the cells. Broadly, the IC50 is the concentration that gives 50% inhibition.

Structures are written as SMILES. The source made the active and inactive calls. No cut-off for these calls is given here.

For one assay, the system named is DU-145. Put plainly: Growth inhibition of human DU145 cells by MTT assay. Format: functional.
The test system of another assay is A549. Put plainly: Growth inhibition of human A549 cells by MTT assay. Format: functional.
Another assay has as its system BGC-823. Put plainly: Growth inhibition of human BGC823 cells by MTT assay. Format: functional.
Another assay deals with A-431. Kind of assay: Growth inhibition of human A431 cells by MTT assay. Format: functional. For orientation: Tetrazolium dyes change colour on reduction, which living cells bring about.
The target in assay [1] is T1, Histone deacetylase 7 (Homo sapiens) (UniProt Q8WUI4).
T1 sequence (whole entry): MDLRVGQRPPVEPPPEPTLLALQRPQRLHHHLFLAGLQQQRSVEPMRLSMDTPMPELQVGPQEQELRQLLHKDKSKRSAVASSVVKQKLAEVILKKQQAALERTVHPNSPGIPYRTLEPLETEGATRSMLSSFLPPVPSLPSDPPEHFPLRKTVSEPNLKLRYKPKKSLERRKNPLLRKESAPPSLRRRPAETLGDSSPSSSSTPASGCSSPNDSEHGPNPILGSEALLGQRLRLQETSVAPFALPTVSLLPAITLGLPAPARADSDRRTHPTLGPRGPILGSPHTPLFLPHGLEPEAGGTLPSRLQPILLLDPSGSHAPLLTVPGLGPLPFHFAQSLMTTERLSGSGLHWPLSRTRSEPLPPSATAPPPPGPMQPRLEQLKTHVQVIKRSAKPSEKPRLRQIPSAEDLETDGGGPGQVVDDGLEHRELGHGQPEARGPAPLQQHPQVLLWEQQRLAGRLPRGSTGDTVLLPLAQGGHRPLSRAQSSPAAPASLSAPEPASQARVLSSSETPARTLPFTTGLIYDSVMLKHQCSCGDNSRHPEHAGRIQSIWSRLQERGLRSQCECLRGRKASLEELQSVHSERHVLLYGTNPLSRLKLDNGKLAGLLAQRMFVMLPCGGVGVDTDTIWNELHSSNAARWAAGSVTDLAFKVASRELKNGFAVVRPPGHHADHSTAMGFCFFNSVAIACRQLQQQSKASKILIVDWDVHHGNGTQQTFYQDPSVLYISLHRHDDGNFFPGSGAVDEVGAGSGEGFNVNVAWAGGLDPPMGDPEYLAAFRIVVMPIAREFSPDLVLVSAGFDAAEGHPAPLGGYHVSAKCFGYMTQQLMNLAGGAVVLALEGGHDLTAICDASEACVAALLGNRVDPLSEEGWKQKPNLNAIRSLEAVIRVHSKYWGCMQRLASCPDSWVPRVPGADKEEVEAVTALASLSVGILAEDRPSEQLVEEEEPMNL
Kind of assay: Inhibition of human recombinant HDAC7 at 10 uM incubated for 10 mins prior to substrate addition measured after 60 mins by spectrophotometric analysis. The method, boiled down: (§1)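 Enzyme IC50 values are means of three experiments, with SAHA run as the positive control. Absence of activity was judged at 10 μM.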

For assay [2], the target named is T2, Histone deacetylase 1 (Homo sapiens, UniProt Q13547). Put plainly: Inhibition of human recombinant HDAC1 incubated for 10 mins prior to substrate addition measured after 60 mins by spectrophotometric analysis.
T2 sequence (Q13547 whole entry): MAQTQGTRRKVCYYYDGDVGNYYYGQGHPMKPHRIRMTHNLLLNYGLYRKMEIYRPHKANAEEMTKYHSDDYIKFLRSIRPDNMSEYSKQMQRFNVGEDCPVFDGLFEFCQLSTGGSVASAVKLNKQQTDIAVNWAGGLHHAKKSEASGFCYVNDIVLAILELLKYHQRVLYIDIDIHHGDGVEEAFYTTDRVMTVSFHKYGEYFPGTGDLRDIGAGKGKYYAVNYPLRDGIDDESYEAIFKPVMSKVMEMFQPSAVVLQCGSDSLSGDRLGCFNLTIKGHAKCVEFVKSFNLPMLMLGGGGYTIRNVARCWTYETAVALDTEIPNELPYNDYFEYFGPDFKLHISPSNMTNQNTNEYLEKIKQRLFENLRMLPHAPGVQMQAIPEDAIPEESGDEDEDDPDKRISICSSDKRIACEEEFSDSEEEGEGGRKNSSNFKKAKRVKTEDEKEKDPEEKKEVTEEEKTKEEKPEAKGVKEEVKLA
In the next assay the test system is HT-1080. Kind of assay: Growth inhibition of human HT1080 cells by MTT assay. Format: functional. Particulars: Homo sapiens, HT-1080. The method, boiled down:
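MTT cell growth read-out, with SAHA as the positive control. GI50 values are means of three experiments. 10 μM was the concentration tested for scoring absence of activity.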

The test system of a further assay is HeLa. Put plainly: Growth inhibition of human HeLa cells by MTT assay. Format: functional.
The subject of a further assay is HUVEC. Kind of assay: Growth inhibition of HUVEC by MTT assay. Format: functional. Particulars: Homo sapiens.
Assay [3] addresses T2, Histone deacetylase 1. Put plainly: Inhibition of human recombinant HDAC1 at 10 uM incubated for 10 mins prior to substrate addition measured after 60 mins by spectrophotometric analysis. The method, boiled down: as §1

For `O=C(CCCCc1cn(Cc2ccc(-c3ccccc3)cc2)nn1)NO`, the GI50 was determined as 1210 nM in the assay with DU-145; 2150 nM in the assay with A549; 1800 nM in the assay on BGC-823; 2990 nM with A-431; 2690 nM with HT-1080; 3720 nM in the assay on HeLa. The GI50 in the assay with HUVEC was 5480 nM. The inhibition entry in [1] is “inactive”. For the same molecule, the half-inhibitory concentration (IC50) on Histone deacetylase 1 [2] came to 202 nM.
With `O=C(CCCCc1cn(Cc2c(Br)cc(Br)cc2Br)nn1)NO`, the inhibition entry (in assay [1]; at Histone deacetylase 1 [3]) was “inactive” throughout.
For `O=C(CCCCc1cn(Cc2cccc(-c3ccccc3)c2)nn1)NO`, the GI50 in the assay on DU-145 stood at 1190 nM; with A549, 1470 nM; in the assay with BGC-823 it was 3050 nM; in the assay on A-431, 4650 nM; in the assay on HT-1080, 3140 nM; in the assay with HeLa it was 3850 nM. The molecule also yielded a GI50 in the assay with HUVEC of 1130 nM. Also, the inhibition entry in assay [1] was “inactive”. For the same molecule, the IC50 at Histone deacetylase 1 [2] turned out to be 58 nM.
